# Measurements as given in ChEMBL document CHEMBL5120760, “Terpenoids and Meroterpenoids from Cultures of Two Grass-Associated Species of Amylosporus (Basidiomycota)” (J Nat Prod, 2022).
# How the values were obtained:
# [1] = system: Mycolicibacterium smegmatis; assay: Antibacterial activity against Mycobacterium smegmatis ATCC 700084 assessed as inhibition of bacterial growth incubated for overnight by serial dilution method; type: functional
# Wickerhamomyces anomalus = assay: Antifungal activity against Pichia anomala DSM 6766 assessed as inhibition of fungal growth incubated for overnight by serial dilution method; type: functional, organism-based
# [2] = system: Schizosaccharomyces pombe; assay: Antifungal activity against Schizosaccharomyces pombe DSM 70572 assessed as inhibition of fungal growth incubated for overnight by serial dilution method; type: functional, organism-based
# Rhodotorula glutinis = assay: Antifungal activity against Rhodotorula glutinis DSM 10134 assessed as inhibition of fungal growth incubated for overnight by serial dilution method; type: functional, organism-based
# Mucor hiemalis = assay: Antifungal activity against Mucor hiemalis DSM 2656 assessed as inhibition of fungal growth incubated for overnight by serial dilution method; type: functional
# L929 = assay: Cytotoxicity against mouse L929 cells assessed as inhibition of cell proliferation incubated for 5 days by MTT assay; type: functional, cell-based; conditions: L929, 120 h
# Method in brief: (§1)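 Colorimetric MTT tetrazolium assay, with epothilone B (1 mg/mL stock) as the positive control. IC50 was determined.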
# Staphylococcus aureus = assay: Antibacterial activity against Staphylococcus aureus DSM 346 assessed as inhibition of bacterial growth incubated for overnight by serial dilution method; type: functional
# SK-OV-3 = assay: Cytotoxicity against human SK-OV-3 cells assessed as inhibition of cell proliferation incubated for 5 days by MTT assay; type: functional, cell-based; conditions: SK-OV-3, 120 h; method in brief: as §1
# KB 3-1 = assay: Cytotoxicity against human KB 3-1 cells assessed as inhibition of cell proliferation incubated for 5 days by MTT assay; type: functional, cell-based; conditions: KB 3-1, 120 h; method in brief: as §1
# Bacillus subtilis = assay: Antibacterial activity aginst Bacillus subtilis DSM 10 assessed as inhibition of bacterial growth incubated for overnight by serial dilution method; type: functional
# Pseudomonas aeruginosa = assay: Antibacterial activity against Pseudomonas aeruginosa PA 14 assessed as inhibition of bacterial growth incubated for overnight by serial dilution method; type: functional, organism-based
# Micrococcus luteus = assay: Antibacterial activity against Micrococcus luteus DSM 1790 assessed as inhibition of bacterial growth incubated for overnight by serial dilution method; type: functional
# Escherichia coli = assay: Antibacterial activity against Escherichia coli DSM 1116 assessed as inhibition of bacterial growth incubated for overnight by serial dilution method; type: functional
# [3] = system: Chromobacterium violaceum; assay: Antibacterial activity against Chromobacterium violaceum DSM 30191 assessed as inhibition of bacterial growth incubated for overnight by serial dilution method; type: functional
Compound,MIC (Mucor hiemalis),IC50 (L929),MIC (Staphylococcus aureus),IC50 (KB 3-1),MIC (Bacillus subtilis),also measured
NC[C@H]1O[C@H](O[C@H]2[C@H](O)[C@@H](O[C@H]3O[C@H](CO)[C@@H](O)[C@H](N)[C@H]3O)[C@H](N)C[C@@H]2N)[C@H](O)[C@@H](O)[C@@H]1O [KANAMYCIN],–,–,–,–,–,MIC [1]: 1.7 µg/mL
NYSTATIN,16.7 µg/mL,–,–,–,–,MIC (Wickerhamomyces anomalus): 16.7 µg/mL; MIC [2]: 16.7 µg/mL; MIC (Rhodotorula glutinis): 4.2 µg/mL
CC(C)=CCC/C(C)=C/Cc1c(O)c(Cl)c(C)c(C=O)c1O,33.3 µg/mL,18 µM,1.04 µg/mL,7.7 µM,2.1 µg/mL,IC50 (SK-OV-3): 5.6 µM
CC(C)=CCC/C(C)=C/Cc1c(O)cc(C)c(C(=O)O)c1O,–,–,66.7 µg/mL,–,66.7 µg/mL,–
GENTAMICIN,–,–,–,–,–,MIC (Pseudomonas aeruginosa): 0.4 µg/mL
CC(C)=CCC/C(C)=C/Cc1c(O)cc(C)c(C=O)c1O,16.7 µg/mL,66 µM,8.33 µg/mL,62.5 µM,4.2 µg/mL,MIC (Micrococcus luteus): 33.3 µg/mL
CC(C)=CCc1c(C)c(C(=O)O)c(O)c(CC=C(C)C)c1O,66.7 µg/mL,59.2 µM,66.7 µg/mL,42.7 µM,66.7 µg/mL,–
C/C(=C\c1csc(C)n1)[C@@H]1C[C@@H]2O[C@]2(C)CCC[C@H](C)[C@H](O)[C@@H](C)C(=O)C(C)(C)[C@@H](O)CC(=O)O1 [PATUPILONE],–,0.0014 µM,–,6.9e-05 µM,–,–
CC(C)=CCc1c(C)cc(O)c(CC=C(C)C)c1O,33.3 µg/mL,53.8 µM,33.3 µg/mL,57.7 µM,33.3 µg/mL,–
CN(C)[C@@H]1C(=O)C(C(N)=O)=C(O)[C@@]2(O)C(=O)C3=C(O)c4c(O)cccc4[C@@](C)(O)[C@H]3[C@H](O)[C@@H]12,–,–,0.4 µg/mL,–,3.33 µg/mL,MIC (Escherichia coli): 8.3 µg/mL; MIC (Micrococcus luteus): 0.83 µg/mL; MIC [3]: 1.7 µg/mL
